The record followed here is ChEMBL document CHEMBL4342456, “Preventing Morphine-Seeking Behavior through the Re-Engineering of Vincamine's Biological Activity” (J Med Chem, 2020).

Data set [1] deals with T1, Glucose-dependent insulinotropic receptor (Homo sapiens) (UniProt Q8TDV5).
T1 sequence (whole entry): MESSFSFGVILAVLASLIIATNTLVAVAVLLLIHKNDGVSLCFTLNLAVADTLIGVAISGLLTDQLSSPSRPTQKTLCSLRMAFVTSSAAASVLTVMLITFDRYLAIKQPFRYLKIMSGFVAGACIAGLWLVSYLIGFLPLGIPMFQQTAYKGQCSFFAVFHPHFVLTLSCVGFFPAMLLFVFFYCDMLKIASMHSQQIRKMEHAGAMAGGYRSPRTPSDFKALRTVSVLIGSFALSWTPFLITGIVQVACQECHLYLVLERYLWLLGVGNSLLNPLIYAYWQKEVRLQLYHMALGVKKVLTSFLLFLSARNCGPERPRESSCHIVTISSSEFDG
The data set is described as follows: Antagonist activity at human GPR119 assessed as inhibition in oleoylethanolamide-induced beta-arrestin 2 recruitment at 20 uM incubated for 30 mins followed by oleoylethanolamide addition and measured after 90 or 180 mins by pathhunter beta-arrestin assay relative to control. An outline of the steps:
(§1)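 PathHunter beta-arrestin recruitment, antagonist mode, run at DiscoverX. Cells seeded and held at 37 °C, then preincubated with test sample for 30 min at 37 °C or room temperature (1% vehicle). Agonist then added at EC80 for 90 or 180 min. IC50 comes from concentration–response runs in the same format.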

Data set [2] can be described thus: Stability of compound in pH 2.0 HCl aqueous solution assessed as parent compound remaining at 0.025 mmol measured after 24 hrs. It counts as physicochemical. The note with it: read-out: Stability. An outline of the steps:
(§2)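 Acid stability: compound held 24 h at 37 °C in acidic aqueous media at pH 2.0 or pH 4.88. Percent recovery of parent compound was measured.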

A further data set deals with Prostacyclin receptor (Homo sapiens, UniProt P43119). The data set is described as follows: Antagonist activity at human Gs-coupled PTGIR assessed as inhibition in beraprost-induced beta-arrestin 2 recruitment at 20 uM incubated for 30 mins followed by beraprost- addition and measured after 90 or 180 mins by pathhunter beta-arrestin assay relative to control. An outline of the steps: as §1
In general terms: Activated receptors often draw arrestin, which recruitment assays turn into a signal.

Data set [3] concerns the target T2, Neuropeptide S receptor (Homo sapiens) (UniProt Q6W5P4).
T2 sequence (whole entry): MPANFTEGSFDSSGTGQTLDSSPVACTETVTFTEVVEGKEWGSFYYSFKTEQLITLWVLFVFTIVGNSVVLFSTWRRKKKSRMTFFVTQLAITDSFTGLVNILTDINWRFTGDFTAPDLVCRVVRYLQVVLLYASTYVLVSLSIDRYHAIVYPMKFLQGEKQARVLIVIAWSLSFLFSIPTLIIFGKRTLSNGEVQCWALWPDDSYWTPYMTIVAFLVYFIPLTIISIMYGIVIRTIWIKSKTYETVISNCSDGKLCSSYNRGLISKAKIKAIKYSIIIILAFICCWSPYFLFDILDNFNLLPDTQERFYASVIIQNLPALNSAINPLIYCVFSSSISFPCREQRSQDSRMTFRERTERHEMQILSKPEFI
The data set is described as follows: Antagonist activity at human Gq-coupled NPSR1b expressed in human U2OS cells assessed as inhibition in neuropeptide S-induced beta-arrestin 2 recruitment at 20 uM incubated for 30 mins followed by neuropeptide S addition and measured after 90 or 180 mins by pathhunter beta-arrestin assay relative to control. Type of data set: cell-based. In a few lines: as §1

Data set [4] concerns the target T3, Muscarinic acetylcholine receptor M4 (Homo sapiens, UniProt P08173).
T3 sequence (P08173 whole entry): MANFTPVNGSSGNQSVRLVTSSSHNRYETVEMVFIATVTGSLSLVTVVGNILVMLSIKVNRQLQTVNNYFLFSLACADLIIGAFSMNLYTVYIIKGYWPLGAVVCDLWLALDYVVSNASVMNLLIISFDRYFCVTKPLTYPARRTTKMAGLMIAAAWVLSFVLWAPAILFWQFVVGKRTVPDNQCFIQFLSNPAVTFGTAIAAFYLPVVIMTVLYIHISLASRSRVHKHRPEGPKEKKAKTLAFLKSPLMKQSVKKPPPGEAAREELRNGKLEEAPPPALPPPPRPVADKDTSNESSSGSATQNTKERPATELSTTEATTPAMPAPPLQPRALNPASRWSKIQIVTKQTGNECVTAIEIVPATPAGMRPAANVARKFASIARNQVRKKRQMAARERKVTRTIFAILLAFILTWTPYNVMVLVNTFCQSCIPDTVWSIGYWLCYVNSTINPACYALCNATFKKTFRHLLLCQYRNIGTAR
The data set is described as follows: Antagonist activity at human Gs/Gi/o-coupled CHRM4 expressed in CHOK1 cells assessed as inhibition in acetylcholine-induced beta-arrestin 2 recruitment incubated for 30 mins followed by acetylcholine addition and measured after 90 or 180 mins by pathhunter beta-arrestin assay. It counts as cell-based. An outline of the steps:
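PathHunter beta-arrestin recruitment, antagonist mode, run at DiscoverX. Cells seeded and held at 37 °C, then preincubated with test sample for 30 min at 37 °C or room temperature (1% vehicle). Agonist then added at EC80 for 90 or 180 min. […] IC50 comes from concentration–response runs in the same format.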

Data set [5] can be described thus: Toxicity in C57BL/6J mouse assessed as induction of behavioral changes at 60 nmol, icv. The note with it: in vivo, icv_or_intrathecal.
The target in data set [6] is T4, Orexin receptor type 2 (Homo sapiens) (UniProt O43614).
T4 sequence (whole entry): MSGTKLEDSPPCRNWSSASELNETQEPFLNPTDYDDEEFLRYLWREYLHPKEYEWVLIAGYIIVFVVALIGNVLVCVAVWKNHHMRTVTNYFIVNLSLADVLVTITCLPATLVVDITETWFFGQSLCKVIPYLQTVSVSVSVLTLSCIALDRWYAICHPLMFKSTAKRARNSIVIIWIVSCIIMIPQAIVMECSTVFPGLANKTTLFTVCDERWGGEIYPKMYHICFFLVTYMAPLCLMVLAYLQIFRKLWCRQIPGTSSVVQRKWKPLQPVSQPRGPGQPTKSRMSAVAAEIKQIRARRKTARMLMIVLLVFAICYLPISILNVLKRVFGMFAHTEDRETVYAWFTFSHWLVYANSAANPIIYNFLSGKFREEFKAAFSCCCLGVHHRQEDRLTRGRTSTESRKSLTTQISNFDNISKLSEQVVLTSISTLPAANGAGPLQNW
The data set is described as follows: Antagonist activity at human Gq-coupled HCRTR2 expressed in CHOK1 cells assessed as inhibition in Orexin A-induced beta-arrestin 2 recruitment at 20 uM incubated for 30 mins followed by Orexin A addition and measured after 90 or 180 mins by pathhunter beta-arrestin assay relative to control. It counts as cell-based. In a few lines: as §1

A further data set addresses Cannabinoid receptor 2 (Homo sapiens, UniProt P34972). The data set is described as follows: Antagonist activity at human Gi/o-coupled CNR2 expressed in CHOK1 cells assessed as inhibition in CP55940-induced beta-arrestin 2 recruitment at 20 uM incubated for 30 mins followed by CP55940 addition and measured after 90 or 180 mins by pathhunter beta-arrestin assay relative to control. It counts as cell-based. An outline of the steps: as §1

A short description of data set [7]: Stability of compound in pH 4.88 HCl aqueous solution assessed as parent compound remaining at 0.026 mmol measured after 24 hrs. It counts as physicochemical. The note with it: read-out: Stability. In a few lines:
as §2

What is called inhibition is the percentage by which the read-out fell short of the control. Usually IC50 stands for the point on the concentration scale where inhibition reaches its midpoint.

Sequence of Prostacyclin receptor (P43119 whole entry): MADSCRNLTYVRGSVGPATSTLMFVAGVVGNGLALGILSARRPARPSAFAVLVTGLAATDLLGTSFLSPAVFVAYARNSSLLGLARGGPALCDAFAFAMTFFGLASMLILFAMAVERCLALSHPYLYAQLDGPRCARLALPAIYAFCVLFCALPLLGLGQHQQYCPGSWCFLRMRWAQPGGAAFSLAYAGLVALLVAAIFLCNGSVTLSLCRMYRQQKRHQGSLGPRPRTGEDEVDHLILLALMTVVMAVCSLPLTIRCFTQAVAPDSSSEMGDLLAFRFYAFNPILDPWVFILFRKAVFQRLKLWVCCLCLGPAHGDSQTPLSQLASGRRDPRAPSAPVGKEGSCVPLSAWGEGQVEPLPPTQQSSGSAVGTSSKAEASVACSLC
Sequence of Cannabinoid receptor 2 (P34972 whole entry): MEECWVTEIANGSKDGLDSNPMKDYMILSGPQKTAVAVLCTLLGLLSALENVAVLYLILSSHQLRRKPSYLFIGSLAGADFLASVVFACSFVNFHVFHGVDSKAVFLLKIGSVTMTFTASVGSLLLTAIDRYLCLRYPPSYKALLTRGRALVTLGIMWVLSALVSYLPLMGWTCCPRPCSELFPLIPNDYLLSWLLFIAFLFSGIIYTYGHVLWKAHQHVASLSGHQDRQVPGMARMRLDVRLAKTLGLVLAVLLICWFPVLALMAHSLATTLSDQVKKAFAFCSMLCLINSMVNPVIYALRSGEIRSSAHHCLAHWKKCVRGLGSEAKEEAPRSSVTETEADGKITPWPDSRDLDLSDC

Consider `CC[C@@]12CCCN3CCc4c([nH]c5ccccc45)[C@]31N(Cc1cn(Cc3ccccc3)nn1)C(=O)C2`, for which the inhibition in [1] was determined as 30%; on Prostacyclin receptor, 75%; in data set [3] it was 30%; in [6] it was 80%; at Cannabinoid receptor 2, 60%. Moreover, the remaining at 24 h, 0.025 mmol in data set [2] came to 92.1%. Besides, the IC50 in data set [4] was 12.5 µM. Moreover, the Activity entry in [5] is listed as “Non-Toxic”. For the same molecule, the remaining at 24 h, 0.026 mmol in [7] stood at 99.2%.
